The target in data set [1] is T1, Histamine H3 receptor (Homo sapiens, UniProt Q9Y5N1). The experiment in a line: Displacement of [3H]N-alpha-methylhistamine from human histamine H3 receptor expressed in SK-N-MC cells. The data set is classed as cell-based. The method, boiled down: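 Membranes prepared from SK-N-MC cells expressing human H3 receptor, homogenized in 50 mM Tris/5 mM EDTA, pH 7.4. Incubated with 0.8 nM [3H]-N-alpha-methylhistamine ± compound, 60 min, 25 °C. Filtration over polyethylenimine-treated glass fiber filters with four ice-cold washes. Nonspecific binding defined with 10 µM histamine.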
A general note: Displacement assays read how much labelled ligand stays bound in the presence of the test substance.

Data set [2] concerns the target T1, Histamine H3 receptor. The data set is described as follows: Antagonist activity at human histamine H3 receptor expressed in SK-N-MC cells assessed as inhibition of forskolin-stimulated cAMP accumulation treated 10 min before histamine challenge. Type of data set: functional, cell-based. As to conditions: read-out: pA2 (converted). The method, boiled down:
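SK-N-MC sublines stably carrying human H3 receptor plus a beta-galactosidase reporter driven by multiple cAMP responsive elements. Antagonist added 10 min before histamine; forskolin (5 µM final) 5 min after histamine; 6 h at 37 °C. Lysis, then chlorophenol red beta-D-galactopyranoside substrate, absorbance 570 nm. pA2 from Schild regression of rightward shifts in histamine curves; mean of at least three determinations.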
On the technique in general: Cyclic AMP is a second messenger, typically raised through Gs and lowered through Gi signalling.

The subject of data set [3] is Rattus norvegicus. The experiment in a line: Wake promoting activity in Sprague-Dawley rat assessed as effect on rapid eye movement sleep at 10 mg/kg, sc. The data set is classed as functional, organism-based. Also on record: dose 10 mg/kg. The method, boiled down: (§1)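 Male adult Sprague-Dawley rats chronically implanted with EEG/EMG electrodes, given 10 mg/kg s.c. or saline vehicle 2 h after light-phase onset. Recording for 8 h, visually scored in 10 s epochs as wake, NREM or REM. Time per 1 h interval as % of recording time; n = 5 animals; vehicle vs compound by paired t-test.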

For a further data set, the target named is Cytochrome P450 2D6 (Homo sapiens, UniProt P10635). The data set is described as follows: Inhibition of CPY2D6 at >40 uM.
Another data set deals with Cytochrome P450 2C9 (Homo sapiens, UniProt P11712). The experiment in a line: Inhibition of CPY2C9 at >40 uM.
In data set [4] the test system is Rattus norvegicus. The experiment in a line: Ex vivo histamine H3 receptor occupancy in rat striatum at 30 mg/kg, po after 1 hr. Type of data set: functional. The method, boiled down: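 Ex vivo autoradiography in rat striatum, coronal sections, using [3H]-R-alpha-methylhistamine as radioligand. Oral dosing at 0.1, 0.3, 1, 3, 10 or 30 mg/kg; brains taken 1 h post-dose to measure H3 receptor occupancy.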

Data set [5] in a line: Half life in po dosed rat. The data set is classed as ADME, organism-based. As to conditions: in vivo.
In data set [6] the target is T2, hERG (KCNH2) (Homo sapiens, UniProt Q12809). The experiment in a line: Inhibition of human ERG at 10 uM. To be noted: read-out: Activity.
In data set [7] the target is T2, hERG (KCNH2). The experiment in a line: Inhibition of human ERG at 3 uM. As to conditions: read-out: Activity.
Another data set addresses Histamine H1 receptor (Homo sapiens, UniProt P35367). The data set is described as follows: Displacement of […] from histamine H1 receptor expressed in SK-N-MC cells. Type of data set: cell-based.
The nature of data set [8]: Oral bioavailability in rat. To be noted: in vivo. Type of data set: ADME, organism-based.
The target of another data set is Cytochrome P450 3A4 (Homo sapiens, UniProt P08684). The data set is described as follows: Inhibition of CPY3A4 at >40 uM.
In data set [9] the test system is Rattus norvegicus. The data set is described as follows: Wake promoting activity in Sprague-Dawley rat assessed as decrease in non-rapid eye movement sleep at 10 mg/kg, sc. Type of data set: functional, organism-based. Also on record: dose 10 mg/kg. The method, boiled down: as §1
In a further data set the target is Histamine H4 receptor (Homo sapiens, UniProt Q9H3N8). The experiment in a line: Displacement of […] from histamine H4 receptor expressed in SK-N-MC cells. Type of data set: cell-based.
Data set [10] addresses T3, Histamine H3 receptor (Rattus norvegicus, UniProt Q9QYN8). The data set is described as follows: Antagonist activity at rat H3 receptor expressed in SK-N-MC cells assessed as inhibition of forskolin-stimulated cAMP accumulation treated 10 min before histamine challenge. To be noted: read-out: pA2 (converted). The data set is classed as functional, cell-based.
The next data set concerns the target Cytochrome P450 2C19 (Homo sapiens, UniProt P33261). The experiment in a line: Inhibition of CPY2C19 at >40 uM.
The target of data set [11] is T3, Histamine H3 receptor. The data set is described as follows: Displacement of [3H]N-alpha-methylhistamine from rat histamine H3 receptor expressed in SK-N-MC cells. The data set is classed as cell-based. The method, boiled down: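 Membranes from homogenized SK-N-MC cells expressing the rat H3 receptor, in 50 mM Tris/5 mM EDTA pH 7.4. Incubated with 0.8 nM [3H]-Nα-methylhistamine ± compound for 60 min at 25 °C, then filtered and washed with ice-cold buffer. Nonspecific binding was defined with 10 μM histamine.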

The target of the next data set is T4, Cytochrome P450 1A2 (Homo sapiens, UniProt P05177).
T4 sequence (P05177 whole entry): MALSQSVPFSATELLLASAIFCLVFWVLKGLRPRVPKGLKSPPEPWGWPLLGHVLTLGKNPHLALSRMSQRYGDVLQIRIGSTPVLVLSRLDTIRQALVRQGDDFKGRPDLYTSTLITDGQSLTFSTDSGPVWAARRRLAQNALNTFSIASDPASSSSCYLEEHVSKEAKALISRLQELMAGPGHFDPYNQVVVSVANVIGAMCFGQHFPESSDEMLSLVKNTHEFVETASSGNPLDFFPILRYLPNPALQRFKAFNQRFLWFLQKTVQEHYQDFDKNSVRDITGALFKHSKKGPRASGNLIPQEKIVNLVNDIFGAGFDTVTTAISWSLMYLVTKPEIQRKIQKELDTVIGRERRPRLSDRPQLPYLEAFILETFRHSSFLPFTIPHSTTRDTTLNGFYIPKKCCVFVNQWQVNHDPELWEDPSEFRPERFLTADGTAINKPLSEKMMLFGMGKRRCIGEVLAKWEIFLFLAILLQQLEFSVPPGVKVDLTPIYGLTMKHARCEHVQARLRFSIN
The experiment in a line: Inhibition of CPY1A2 at >40 uM.

Each structure is given as a SMILES string. pKi: −log10 of the molar value. Calls of active or inactive are those of the source.

T1 sequence (Q9Y5N1 whole entry): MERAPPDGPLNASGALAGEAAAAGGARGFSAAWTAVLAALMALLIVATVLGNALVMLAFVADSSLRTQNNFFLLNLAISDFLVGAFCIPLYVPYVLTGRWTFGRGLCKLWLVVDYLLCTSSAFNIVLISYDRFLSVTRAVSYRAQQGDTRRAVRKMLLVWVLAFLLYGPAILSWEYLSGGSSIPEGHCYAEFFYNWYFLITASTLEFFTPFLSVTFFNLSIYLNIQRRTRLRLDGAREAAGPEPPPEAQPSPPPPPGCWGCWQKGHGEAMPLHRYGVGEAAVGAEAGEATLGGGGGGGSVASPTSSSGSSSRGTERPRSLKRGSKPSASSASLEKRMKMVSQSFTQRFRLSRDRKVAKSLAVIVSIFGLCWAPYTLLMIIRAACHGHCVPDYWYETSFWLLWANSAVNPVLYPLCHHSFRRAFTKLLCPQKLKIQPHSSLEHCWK
T3 sequence (Q9QYN8 whole entry): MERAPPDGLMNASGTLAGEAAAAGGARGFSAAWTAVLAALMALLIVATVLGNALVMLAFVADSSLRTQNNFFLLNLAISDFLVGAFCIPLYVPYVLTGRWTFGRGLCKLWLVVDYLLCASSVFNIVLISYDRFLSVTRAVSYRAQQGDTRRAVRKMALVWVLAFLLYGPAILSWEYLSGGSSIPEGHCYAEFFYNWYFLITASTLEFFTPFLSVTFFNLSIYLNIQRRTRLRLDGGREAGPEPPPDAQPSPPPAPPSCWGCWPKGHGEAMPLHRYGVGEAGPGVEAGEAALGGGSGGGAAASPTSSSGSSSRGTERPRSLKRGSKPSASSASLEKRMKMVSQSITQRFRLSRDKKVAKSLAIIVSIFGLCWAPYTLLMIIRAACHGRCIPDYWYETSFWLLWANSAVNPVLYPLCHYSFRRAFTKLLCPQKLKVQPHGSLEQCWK
T2 sequence (Q12809 whole entry): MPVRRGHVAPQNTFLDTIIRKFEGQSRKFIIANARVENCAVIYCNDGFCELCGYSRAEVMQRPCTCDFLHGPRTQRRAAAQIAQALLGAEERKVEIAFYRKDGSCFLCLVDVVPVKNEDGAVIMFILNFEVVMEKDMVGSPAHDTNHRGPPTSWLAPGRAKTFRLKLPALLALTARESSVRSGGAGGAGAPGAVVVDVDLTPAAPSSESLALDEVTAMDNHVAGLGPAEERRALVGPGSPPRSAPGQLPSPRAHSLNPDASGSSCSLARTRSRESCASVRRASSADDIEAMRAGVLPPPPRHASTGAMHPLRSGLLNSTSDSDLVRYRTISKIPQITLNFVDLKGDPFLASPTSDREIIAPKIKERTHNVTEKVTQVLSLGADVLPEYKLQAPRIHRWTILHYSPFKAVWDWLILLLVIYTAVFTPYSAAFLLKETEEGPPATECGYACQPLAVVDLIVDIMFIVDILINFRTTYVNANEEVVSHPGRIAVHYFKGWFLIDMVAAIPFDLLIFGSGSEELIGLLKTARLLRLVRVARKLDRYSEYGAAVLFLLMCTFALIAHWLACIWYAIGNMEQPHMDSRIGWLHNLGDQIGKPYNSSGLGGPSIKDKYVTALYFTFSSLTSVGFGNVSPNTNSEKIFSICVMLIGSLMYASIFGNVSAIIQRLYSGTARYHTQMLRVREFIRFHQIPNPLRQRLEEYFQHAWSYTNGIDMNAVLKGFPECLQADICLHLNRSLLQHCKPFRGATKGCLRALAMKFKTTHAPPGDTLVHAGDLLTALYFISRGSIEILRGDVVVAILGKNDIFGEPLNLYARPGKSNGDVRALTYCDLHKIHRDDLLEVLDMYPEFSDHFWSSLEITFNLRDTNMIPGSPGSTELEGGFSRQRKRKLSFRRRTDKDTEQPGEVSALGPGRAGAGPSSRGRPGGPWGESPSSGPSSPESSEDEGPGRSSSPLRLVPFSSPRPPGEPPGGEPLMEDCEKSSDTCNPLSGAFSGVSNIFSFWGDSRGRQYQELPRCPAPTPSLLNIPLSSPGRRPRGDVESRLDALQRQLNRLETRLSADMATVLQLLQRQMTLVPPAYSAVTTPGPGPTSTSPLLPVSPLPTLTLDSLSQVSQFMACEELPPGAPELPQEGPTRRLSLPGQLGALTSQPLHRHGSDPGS
Sequence of Cytochrome P450 3A4 (P08684 whole entry): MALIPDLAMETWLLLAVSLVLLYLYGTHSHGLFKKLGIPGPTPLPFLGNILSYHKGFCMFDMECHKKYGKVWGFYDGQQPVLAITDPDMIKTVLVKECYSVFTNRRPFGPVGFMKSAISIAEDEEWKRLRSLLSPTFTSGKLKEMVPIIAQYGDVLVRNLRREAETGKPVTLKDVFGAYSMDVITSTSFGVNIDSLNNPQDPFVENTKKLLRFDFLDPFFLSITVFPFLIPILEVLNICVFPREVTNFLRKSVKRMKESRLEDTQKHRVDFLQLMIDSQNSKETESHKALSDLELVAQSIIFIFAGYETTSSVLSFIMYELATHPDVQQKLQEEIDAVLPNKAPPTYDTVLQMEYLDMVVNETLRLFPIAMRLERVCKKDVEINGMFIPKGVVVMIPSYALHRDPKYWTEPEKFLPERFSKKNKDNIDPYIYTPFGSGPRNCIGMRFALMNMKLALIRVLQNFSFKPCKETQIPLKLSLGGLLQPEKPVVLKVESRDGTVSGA
Sequence of Histamine H1 receptor (P35367 whole entry): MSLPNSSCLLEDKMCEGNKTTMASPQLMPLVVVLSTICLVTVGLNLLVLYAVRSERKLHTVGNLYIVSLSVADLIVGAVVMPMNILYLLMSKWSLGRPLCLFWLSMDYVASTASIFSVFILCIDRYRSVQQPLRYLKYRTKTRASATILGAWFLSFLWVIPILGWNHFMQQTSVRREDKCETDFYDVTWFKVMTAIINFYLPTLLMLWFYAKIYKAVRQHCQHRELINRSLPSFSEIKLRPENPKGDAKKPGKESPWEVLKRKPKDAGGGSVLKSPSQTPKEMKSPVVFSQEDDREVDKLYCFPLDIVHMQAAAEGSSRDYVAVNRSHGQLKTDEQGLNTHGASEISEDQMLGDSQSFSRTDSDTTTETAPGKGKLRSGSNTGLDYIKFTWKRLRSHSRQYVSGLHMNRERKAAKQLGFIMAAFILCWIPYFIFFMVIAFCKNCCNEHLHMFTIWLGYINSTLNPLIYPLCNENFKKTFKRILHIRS
Sequence of Cytochrome P450 2C19 (P33261 whole entry): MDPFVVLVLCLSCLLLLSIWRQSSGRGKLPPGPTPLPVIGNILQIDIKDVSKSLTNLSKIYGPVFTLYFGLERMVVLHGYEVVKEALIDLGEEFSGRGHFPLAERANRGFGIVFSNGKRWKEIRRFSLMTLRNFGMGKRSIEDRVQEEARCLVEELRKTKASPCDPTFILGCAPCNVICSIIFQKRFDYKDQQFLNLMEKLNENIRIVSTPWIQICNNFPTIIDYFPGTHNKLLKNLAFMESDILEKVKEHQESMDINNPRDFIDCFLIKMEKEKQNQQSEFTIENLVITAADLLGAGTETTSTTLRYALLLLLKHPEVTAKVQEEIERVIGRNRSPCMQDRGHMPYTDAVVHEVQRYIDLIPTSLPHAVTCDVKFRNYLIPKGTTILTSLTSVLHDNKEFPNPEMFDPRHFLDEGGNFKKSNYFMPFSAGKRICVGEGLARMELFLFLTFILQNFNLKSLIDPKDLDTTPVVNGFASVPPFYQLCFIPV
Sequence of Histamine H4 receptor (Q9H3N8 whole entry): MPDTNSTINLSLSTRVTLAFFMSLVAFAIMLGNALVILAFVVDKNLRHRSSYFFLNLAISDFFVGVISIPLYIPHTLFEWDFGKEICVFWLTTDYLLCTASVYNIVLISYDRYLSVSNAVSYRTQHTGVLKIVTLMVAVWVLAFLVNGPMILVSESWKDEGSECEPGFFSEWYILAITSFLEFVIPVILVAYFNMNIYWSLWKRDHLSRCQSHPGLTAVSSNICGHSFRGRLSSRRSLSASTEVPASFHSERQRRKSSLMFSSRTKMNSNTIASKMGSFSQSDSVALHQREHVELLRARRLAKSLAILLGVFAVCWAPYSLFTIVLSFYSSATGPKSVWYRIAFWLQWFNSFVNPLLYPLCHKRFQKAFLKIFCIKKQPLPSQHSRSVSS
Sequence of Cytochrome P450 2D6 (P10635 whole entry): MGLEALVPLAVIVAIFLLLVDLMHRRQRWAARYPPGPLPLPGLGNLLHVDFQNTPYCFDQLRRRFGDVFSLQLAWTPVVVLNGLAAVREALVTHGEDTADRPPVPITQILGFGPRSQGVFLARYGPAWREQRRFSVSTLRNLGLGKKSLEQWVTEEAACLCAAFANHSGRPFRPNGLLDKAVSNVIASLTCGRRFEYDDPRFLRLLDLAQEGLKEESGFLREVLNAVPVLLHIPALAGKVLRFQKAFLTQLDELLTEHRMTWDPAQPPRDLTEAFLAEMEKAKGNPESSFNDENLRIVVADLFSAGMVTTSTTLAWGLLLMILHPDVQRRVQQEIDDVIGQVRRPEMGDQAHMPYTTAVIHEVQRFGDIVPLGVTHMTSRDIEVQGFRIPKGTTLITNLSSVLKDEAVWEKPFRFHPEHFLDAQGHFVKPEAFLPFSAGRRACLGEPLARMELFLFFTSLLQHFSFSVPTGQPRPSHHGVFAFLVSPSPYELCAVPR
Sequence of Cytochrome P450 2C9 (P11712 whole entry): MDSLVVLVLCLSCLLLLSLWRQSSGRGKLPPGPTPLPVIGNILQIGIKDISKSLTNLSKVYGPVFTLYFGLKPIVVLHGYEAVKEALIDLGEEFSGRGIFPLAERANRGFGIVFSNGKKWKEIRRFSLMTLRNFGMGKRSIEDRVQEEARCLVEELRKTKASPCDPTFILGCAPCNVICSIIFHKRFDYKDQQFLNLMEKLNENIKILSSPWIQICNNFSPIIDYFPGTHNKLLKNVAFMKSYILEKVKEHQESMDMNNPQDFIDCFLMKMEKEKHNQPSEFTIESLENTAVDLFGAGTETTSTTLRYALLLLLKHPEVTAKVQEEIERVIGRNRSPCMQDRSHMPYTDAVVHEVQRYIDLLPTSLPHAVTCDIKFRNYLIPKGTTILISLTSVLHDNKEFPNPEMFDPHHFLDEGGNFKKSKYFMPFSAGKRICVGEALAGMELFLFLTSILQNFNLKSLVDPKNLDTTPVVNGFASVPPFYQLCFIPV

As a reminder, the pKi is the Ki on a negative log10 scale, so that one unit is a factor of ten. A higher pKi goes with a low Ki. Consider `OC1CCN(Cc2ccc(C#CCCN3CCCCC3)cc2)CC1`, for which, on Histamine H3 receptor [1], the pKi is 9.05.

Turning to `C(#Cc1ccc(CN2CCCCC2)cc1)CCN1CCOCC1`, the pKi at Histamine H3 receptor [1] is 8.30.

`C(#Cc1ccc(CN2CCOCC2)cc1)CCN1CCCCC1` had a pKi at Histamine H3 receptor [1] of 8.76. The Kb at Histamine H3 receptor [2] was 3.24 nM.

Turning to `CN1CCN(Cc2ccc(C#CCCN3CCCCC3)cc2)CC1`, the pKi on Histamine H3 receptor [1] was 9.01.

As for `C(#Cc1cccc(CN2CCCCC2)c1)CCN1CCCCC1`, the pKi at Histamine H3 receptor [1] is 9.11. At Histamine H3 receptor [2], the Kb was 0.0813 nM.

Compound `CC(C)N1CCN(Cc2ccc(C#CCCN3CCCCC3)cc2)CC1` gave a negative-log Ki (pKi) at Histamine H3 receptor [1] of 9.06.

On Histamine H3 receptor [1], `C(#Cc1ccc(CN2CCCCC2)cc1)CCN1CCCCC1` had a pKi of 9.29. Further, the Kb at Histamine H3 receptor [2] was 0.148 nM.

Regarding `CCN(CC)CCC#Cc1ccc(CN2CCCCC2)cc1`, the pKi at Histamine H3 receptor [1] was 8.87.

Compound `C(#Cc1ccc(CN2CCCC2)cc1)CCN1CCCCC1` showed a negative-log Ki (pKi) on Histamine H3 receptor [1] of 9.21.

Regarding `C(#Cc1cccc(CN2CCCC2)c1)CCN1CCCCC1`, at Histamine H3 receptor [1], the pKi was 7.09.

At Histamine H3 receptor [1], `NC(=O)C1CCN(Cc2ccc(C#CCCN3CCCCC3)cc2)CC1` showed a negative logarithm of the Ki (pKi) of 9.12.

`NC(=O)C1CCN(Cc2cccc(C#CCCN3CCCCC3)c2)CC1` had a pKi on Histamine H3 receptor [1] of 9.26.

On Histamine H3 receptor [1], `C(#Cc1ccc(CN2CCCCC2)cc1)CCN1CCCC1` showed a pKi of 9.17.

As for `CN1CCN(CCC#Cc2ccc(CN3CCCCC3)cc2)CC1`, on Histamine H3 receptor [1], the pKi was 8.28.

Compound `C(#Cc1ccc(CN2CCCCC2)cc1)CCN1CCSCC1` gave a negative-log Ki (pKi) on Histamine H3 receptor [1] of 8.42.

The compound `C(#Cc1cccc(CN2CCCCC2)c1)CCN1CCOCC1` showed a pKi at Histamine H3 receptor [1] of 7.84.

In the case of `C(#Cc1ccc(CN2CCN(Cc3ccccc3)CC2)cc1)CCN1CCCCC1`, the negative logarithm of the Ki (pKi) at Histamine H3 receptor [1] was 8.72.

Regarding `CN1CCN(Cc2cccc(C#CCCN3CCCCC3)c2)CC1`, the pKi at Histamine H3 receptor [1] is 9.14.

Regarding `CN(C)Cc1ccc(C#CCCN2CCCCC2)cc1`, the negative logarithm of the Ki (pKi) at Histamine H3 receptor [1] was 9.04.

A word on the ED50: it is the dose at which the effect has come halfway, by size or by number of responders. Lower therefore signals greater potency. The term half-life denotes the time needed for the level to fall by half in the phase considered. A high value points to slow loss. For orientation: bioavailability means dose-corrected exposure relative to a reference, in per cent. Read a high bioavailability as good availability. Take `C(#Cc1cccc(CN2CCOCC2)c1)CCN1CCCCC1`: the outcome in the data set on Rattus norvegicus [3] was inactive. The “inhibition (INH)” value against Cytochrome P450 2D6, against Cytochrome P450 2C9, against Cytochrome P450 3A4, at Cytochrome P450 2C19 and against Cytochrome P450 1A2 was “Not Active” throughout. Also, it took a dose of 6.5 mg/kg to reach the 50% effect level in the data set on Rattus norvegicus [4] (ED50). Further, in data set [5], the half-life was 1.5 h. The inhibition at 10 µM at hERG (KCNH2) [6] is 13.7%. Moreover, on hERG (KCNH2) [7], the inhibition at 3 µM amounted to 8.3%. The values for the negative-log Ki (pKi) at Histamine H1 receptor, at Histamine H4 receptor and on Histamine H3 receptor [11] were below 5.00, below 5.00 and 8.15, respectively. In data set [8], the bioavailability stood at 11%. In addition, in the data set on Rattus norvegicus [9], the outcome was Active. Also, the Kb at Histamine H3 receptor [10] is 4.68 nM.

As for `C(#Cc1ccc(CN2CCC(Cc3ccccc3)CC2)cc1)CCN1CCCCC1`, the pKi at Histamine H3 receptor [1] was 8.46.

Consider `C(#Cc1ccccc1CN1CCCCC1)CCN1CCCCC1`, for which the pKi on Histamine H3 receptor [1] is 7.08. This pKi lies 1.38 log units lower than the previous one.

Values taken from ChEMBL document CHEMBL1154085, “Diamine-based human histamine H3 receptor antagonists: (4-aminobutyn-1-yl)benzylamines” (Eur J Med Chem, 2009).
